These results are taken from ChEMBL document CHEMBL4622835, “A novel potent metal-binding NDM-1 inhibitor was identified by fragment virtual, SPR and NMR screening” (Bioorg Med Chem, 2020).

Assay [1] is described as follows: Inhibition of bacteria NMD-1.
A short description of assay [2]: Binding affinity to recombinant bacteria NDM-1 (I31 to K268 residues)expressed in Escherichia coli BL21 (DE3) cells by SPR assay. The procedure, abridged: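 Tag-free NDM-1 at 50 µg/ml in pH 5.0 sodium acetate, amine-coupled to a CM7 chip (>8,000 RU). Biacore T200, 25 °C, 30 µL/min. Running buffer 10 mM Hepes pH 7.5, 150 mM NaCl, 100 µM ZnCl2, 2% DMSO (EDTA-2Na run without DMSO). Eight two-fold dilutions per compound. KD from a steady-state 1:1 fit, at least three runs.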

A short description of assay [3]: Inhibition of recombinant bacteria NDM-1 (I31 to K268 residues) expressed in Escherichia coli BL21 (DE3) cells incubated for 20 mins using meropenem as substrate. The procedure, abridged: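 NDM-1 (12 nM) preincubated with inhibitor for 20 min at room temperature, then meropenem (100 µM) added. Final buffer 50 mM hepes pH 7.24 with 2% DMSO. Absorbance read at 300 nm at 30 °C. Duplicate wells, three repeats. IC50 taken from percent loss of activity against inhibitor concentration; L-captopril as positive control.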

The subject of another assay is Klebsiella pneumoniae. In words: Synergistic antibacterial activity against Klebsiella pneumoniae ATCC BAA-2470 cells expressing NDM-1 incubated for 20 to 24 hrs presence of meropenem by broth dilution method (Rvb >64 ug/ml). In kind it is functional. A digest of the protocol: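 Broth microdilution in Mueller-Hinton broth, final inoculum about 5 × 10^5 CFU/mL. Test compound fixed at 100 µg/mL final (from 20 mg/mL DMSO stock). Meropenem in two-fold dilutions, 64 to 0.0625 µg/mL final. Plates held 20–24 h at 37 °C. MIC is the lowest meropenem concentration with no visible growth.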

A short description of assay [4]: Binding affinity to recombinant bacteria 15N labeled His-6-tagged NDM-1 (36 to 270 residues) expressed in Escherichia coli BL21 (DE3) cells by NMR analysis. A digest of the protocol:
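15N-labelled NDM-1 (0.11 mM or 0.165 mM) in 50 mM HEPES, 200 mM NaCl, pH 7.5, titrated with inhibitor from DMSO stock (20 mM or 50 mM). 1H-15N HSQC spectra recorded at 800 MHz, 298 K and 293 K. NDM-1:inhibitor mole ratios ran 1:0 to 1:15. Both di-Zn and apo (EDTA-stripped) forms were used; after the apo titrations, 2 equiv Zn2+ added.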

In assay [1], `O=C(O)[C@@H]1CS[C@H]2CS[C@H](CS)N21` displayed a half-maximal inhibitory concentration (IC50) of 23 µM.
For the compound `C[C@H](CS)C(=O)N1CCC[C@H]1C(=O)O` [CAPTOPRIL], the equilibrium dissociation constant (Kd) in assay [2] lay within 12 to 14.1 µM. Further, the half-inhibitory concentration (IC50) in assay [3] is 390 µM.
As for `NCCN[C@H]1CC[C@H](CC(=O)N[C@H]2Cc3cccc(C(=O)O)c3OB2O)CC1`, 0.01 µM corresponded to half-maximal inhibition in assay [1] (IC50).
Take `C/C(=N\Nc1ccccc1)C(=O)O`: the Kd in assay [2] turned out to be 168 µM. Moreover, the minimum inhibitory concentration (MIC) with Klebsiella pneumoniae is greater than 64 µg/mL.
Take `CC/C(=N\Nc1cccc2ccccc12)C(=O)O`: in assay [2], the Kd turned out to be 449 µM. Besides, the IC50 in assay [3] amounted to 28.1 µM. Also, the MIC with Klebsiella pneumoniae is greater than 64 µg/mL.
As for `CC/C(=N\Nc1cccnc1)C(=O)O.Cl`, the dissociation constant (Kd) in assay [2] is greater than 1000 µM. The MIC in the assay with Klebsiella pneumoniae was greater than 64 µg/mL.
`CC/C(=N\Nc1cccc2cccnc12)C(=O)O.Cl`: in assay [2], the dissociation constant Kd amounted to 275 µM. Also, the half-inhibitory concentration (IC50) in assay [3] amounted to 68.2 µM. The minimal inhibitory concentration (MIC) with Klebsiella pneumoniae is 64 µg/mL.
The compound `N[C@@H](CN[C@@H](CN[C@@H](CC(=O)O)C(=O)O)C(=O)O)C(=O)O` registered a concentration for half-maximal inhibition (IC50) in assay [1] of 7 µM.
As to `CC(C)(C)/C(=N\Nc1cccc2cccnc12)C(=O)O.Cl`, the Kd in assay [2] was found to be 435 µM. In addition, in assay [3], the IC50 is greater than 500 µM. The minimal inhibitory concentration (MIC) in the assay on Klebsiella pneumoniae came out at 64 µg/mL.
Take `CCC/C(=N\Nc1cccc2cccnc12)C(=O)O.Cl`: the Kd in assay [2] amounted to 221 µM. Further, in assay [3], the IC50 was found to be 82.3 µM. Moreover, in the assay on Klebsiella pneumoniae, the MIC was greater than 64 µg/mL.
As to `CCC/C(=N\Nc1cccnc1)C(=O)O.Cl`, the Kd in assay [2] was 703 µM. In addition, the MIC in the assay with Klebsiella pneumoniae is greater than 64 µg/mL.
With `C/C(=N\Nc1cccnc1)C(=O)O.Cl`, the Kd in assay [2] was greater than 1000 µM. Besides, the MIC with Klebsiella pneumoniae was greater than 64 µg/mL.
As to `O=C(O)CNC(=O)C(CS)Cc1ccccc1` (configuration not stated) [THIORPHAN], in assay [1], it took 1.8 µM to reach half-maximal inhibition (IC50).
For `C[C@@H](O)[C@H]1C(=O)N2C(C(=O)O)=C(S[C@@H]3CN[C@H](C(=O)N(C)C)C3)[C@H](C)[C@H]12` [MEROPENEM], the dissociation constant (Kd) in assay [2] stood at 75 µM.
Consider `NCc1ccc(C(=O)N[C@H]2Cc3cccc(C(=O)O)c3O[B-]2(O)O)cc1`, for which, in assay [1], the IC50 was found to be 0.029 µM.
For `CCC/C(=N\Nc1ccccc1)C(=O)O`, in assay [2], the dissociation constant Kd came to 188 µM. In addition, the minimal inhibitory concentration (MIC) in the assay on Klebsiella pneumoniae was greater than 64 µg/mL.
As for `CC(C)(C)/C(=N\Nc1cccnc1)C(=O)O.Cl`, the dissociation constant Kd in assay [2] is greater than 1000 µM. Moreover, the minimum inhibitory concentration (MIC) with Klebsiella pneumoniae is greater than 64 µg/mL.
Consider `CC(C)(C)/C(=N\Nc1cccc2ccccc12)C(=O)O`, for which the Kd in assay [2] came out at 307 µM. In addition, the half-inhibitory concentration (IC50) in assay [3] stood at 94.6 µM. In the assay on Klebsiella pneumoniae, the MIC was greater than 64 µg/mL.
On to `C/C(=N\Nc1cccc2cccnc12)C(=O)O.Cl`, for which the dissociation constant Kd was 219 to 290 µM in assay [2] and 620 µM in assay [4]. Further, the half-maximal inhibitory concentration (IC50) in assay [3] stood at 124 µM. In the assay on Klebsiella pneumoniae, the minimum inhibitory concentration (MIC) is greater than 64 µg/mL.
As for `CC/C(=N\Nc1ccccc1)C(=O)O`, the dissociation constant Kd in assay [2] was 191 µM. In the assay on Klebsiella pneumoniae, the MIC is greater than 64 µg/mL.
Consider `O=c1c2ccccc2[se]n1-c1ccccc1` [EBSELEN], for which, in assay [1], half-maximal inhibition (IC50) was put at 0.38 µM.
For `CC(C)(C)/C(=N\Nc1ccccc1)C(=O)O`, the dissociation constant Kd in assay [2] turned out to be 438 µM. In addition, the minimal inhibitory concentration (MIC) in the assay with Klebsiella pneumoniae is greater than 64 µg/mL.
Turning to `C/C(=N\Nc1cccc2ccccc12)C(=O)O`, the dissociation constant (Kd) in assay [2] stood at 255 µM. In addition, the IC50 in assay [3] amounted to 389 µM. In addition, in the assay with Klebsiella pneumoniae, the minimal inhibitory concentration (MIC) was greater than 64 µg/mL.
For the compound `CCC/C(=N\Nc1cccc2ccccc12)C(=O)O`, the equilibrium dissociation constant (Kd) in assay [2] is greater than 1000 µM. Besides, the concentration for half-maximal inhibition (IC50) in assay [3] is greater than 500 µM. For the same compound, the minimal inhibitory concentration (MIC) in the assay with Klebsiella pneumoniae turned out to be 32 µg/mL.
In the case of `O=C([O-])CN(CCN(CC(=O)[O-])CC(=O)O)CC(=O)O.[Na+].[Na+]` [EDETATE DISODIUM ANHYDROUS], in assay [2], the dissociation constant (Kd) is greater than 1000 µM. In addition, in assay [3], the half-inhibitory concentration (IC50) was determined as 17.2 µM.
